Source: PubChem (several laboratories)
Hck-Nef inh: human Hck-Nef kinase inhibition; inhibition, % at 20 µM; 220,000 tested, 0.68% active; Recombinant Hck-YEEI plus Nef, Z-Lyte FRET kinase assay; P08631; AID 463187;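 active means Hck-Nef kinase inhibition above about 50%, limit read from the data; inactive means inhibition below that limit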
RanGTP-Imp inh: inhibitors of RanGTP-importin-beta interaction, primary screen, biochemical, FRET, CFP-Ran, YFP-importin-beta, homogeneous. 300,000 tested, 1.1% active. inhibition, % (concentration not given with the values). cell-free CFP-Ran/YFP-importin-beta FRET ratio. AID 2216;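 active means more than half of the replicate wells show a fall in the fluorescence ratio signal beyond about 16%, limit read from the data, passing the limit was not always enough; inconclusive means exactly half of the replicate wells pass the set limit; inactive means fewer than half of replicates pass the limit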
Runt-SMMHC FRET: inhibitors of human RUNX1 Runt domain binding to CBFb-SMMHC; Cerulean-Runt/Venus-CBFb-SMMHC FRET ratio 530/480, 1 h; inhibition, % at 20 µM; 220,000 tested, 0.74% active; AID 1434;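 active means mean inhibition across duplicate retests at 20 µM reaching about 50%, limit read from the data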;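 further: inhibitors lower the FRET ratio by blocking Runt binding to CBFb-SMMHC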
Target sequence (Q01196 whole entry, looked up, the tested form may be a part): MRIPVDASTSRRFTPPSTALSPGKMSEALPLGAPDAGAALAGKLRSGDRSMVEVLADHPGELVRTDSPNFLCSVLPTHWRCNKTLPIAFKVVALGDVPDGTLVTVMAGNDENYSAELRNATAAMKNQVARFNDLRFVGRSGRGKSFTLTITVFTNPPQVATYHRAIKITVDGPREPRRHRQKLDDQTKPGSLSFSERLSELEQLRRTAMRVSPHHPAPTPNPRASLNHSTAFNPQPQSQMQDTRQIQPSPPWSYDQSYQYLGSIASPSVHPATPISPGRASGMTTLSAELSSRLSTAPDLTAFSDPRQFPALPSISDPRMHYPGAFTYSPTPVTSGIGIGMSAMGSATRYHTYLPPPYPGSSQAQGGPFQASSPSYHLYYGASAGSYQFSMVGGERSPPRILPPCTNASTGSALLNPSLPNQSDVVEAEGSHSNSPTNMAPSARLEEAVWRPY
Target sequence (Q13951 whole entry, looked up, the tested form may be a part): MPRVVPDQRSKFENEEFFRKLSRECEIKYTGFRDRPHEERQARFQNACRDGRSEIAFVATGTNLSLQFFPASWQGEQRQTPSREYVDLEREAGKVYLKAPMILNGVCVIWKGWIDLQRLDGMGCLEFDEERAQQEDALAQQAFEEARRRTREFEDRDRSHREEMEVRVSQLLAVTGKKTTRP
Runt-CBFb FRET: inhibitors of human RUNX1 Runt domain binding to CBFb. Cerulean-Runt/Venus-CBFb FRET ratio 530/480, 1 h. Q01196+Q13951. 220,000 tested, 0.46% active. inhibition, % at 20 µM. AID 1496;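 active means inhibition over about 50% at 20 µM in the single-dose screen, limit read from the data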
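System: Cerulean-labeled Runt domain protein | Quantity: 100 nM of each labeled protein | Schedule: 1 h compound exposure, room temperature | Detection: Fluorescence energy transfer, 422 nm excitation, 530/480 nm emission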
p97 inhibitor: inhibitors of human p97 ATPase; P55072; recombinant p97 ATPase, Kinase-Glo ATP luminescence, 3 h; inhibition, % at 8 µM; 220,000 tested, 0.42% active; AID 1481; in the data active means inhibition above about 15%
TbHK1 inh: blocks Trypanosoma brucei hexokinase 1 activity; recombinant TbHK1, G6PDH-coupled NADH A340; inhibition, % at 10 µM; 220,000 tested, 0.11% active; AID 1430;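 active means inhibition of 50% or more in the single-dose primary screen; inactive means inhibition below 50%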
p97 confirm: confirmation of human p97 ATPase inhibitors; inhibition, % at 8 µM; shares compounds with p97 inhibitor; 760 tested, 44% active; recombinant p97 ATPase, Kinase-Glo ATP luminescence;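 active means percent inhibition of p97 ATPase above a set limit, the primary screen's mean plus 3 SD, cut at about 15% in these data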
Of the large screens only hits and unclear results are named; the others gave an inactive call (follow-up assays come after a bar, where shown). The list is not random: actives were taken first. Their share in the collection is about 2.1%.

O=C(NC(=S)NC1CCS(=O)(=O)C1)c1ccccc1Br (stereo unspecified)	none (no result: Hck-Nef inh, Runt-SMMHC FRET, Runt-CBFb FRET, p97 inhibitor, TbHK1 inh)
CC(=O)NS(=O)(=O)c1ccc(NC(=O)c2cc3c(=O)n4ccccc4nc3s2)cc1	p97 inhibitor 16.8 | p97 confirm inactive
CCOC(=O)N1CCC(NC(=O)c2ccc3c(Cl)c4c(nc3c2)CCCC4)CC1	none (no result: RanGTP-Imp inh)
CCc1cc(C(=O)NCC(c2cccs2)N2CCOCC2)sc1C (stereo unspecified)	none (no result: Hck-Nef inh, Runt-SMMHC FRET, Runt-CBFb FRET, p97 inhibitor, TbHK1 inh)
CCOC(=O)NC(=O)CSc1nc2ccccc2[nH]1	p97 inhibitor 16.4 | p97 confirm inactive
CC1(C)CC(=O)C(N=Nc2ccc(OC(F)F)cc2)=C(O)C1	none
CCC12CN3CCN(CC(C3)/C1=N\NC(=O)c1ccc(C(C)(C)C)cc1)C2	p97 inhibitor 21 | p97 confirm inactive
CC(=O)c1cc2c(cc1NS(=O)(=O)c1ccccc1C)OCO2	none
CC(C)=CCC1=C(OCC(=O)O)C(=O)c2ccccc2C1=O	p97 inhibitor 32.1 | p97 confirm 28.6
CCOC(=O)c1[nH]c2ccc(Br)cc2c1NC(=O)CCN1CCC(C)CC1	p97 inhibitor 17 | p97 confirm inactive
CCOC(=O)C(C(C)C)C(N)Cc1ccc(F)cc1 (stereo unspecified)	RanGTP-Imp inh inconclusive
CC(=O)c1ccc(NC(=O)CCC(=O)N2CC(C)Oc3ccc(C)cc32)cc1 (stereo unspecified)	none (no result: Hck-Nef inh, Runt-SMMHC FRET, Runt-CBFb FRET, p97 inhibitor, TbHK1 inh)
CCN(CC)S(=O)(=O)c1ccc(OC)c(NC(=O)c2cc3c(=O)n4ccccc4nc3s2)c1	none
CSC1=C(C#N)C(=O)NC(c2ccc(Cl)cc2)S1 (stereo unspecified)	p97 inhibitor 17.6 | p97 confirm 30.8
O=c1c(-c2ccc([N+](=O)[O-])cc2)coc2c(O)c(O)ccc12	p97 inhibitor 18.2 | p97 confirm 24.4
CCN(CC)C(=O)c1ccc(COc2ccccc2Cl)cc1	p97 inhibitor 15 | p97 confirm inactive
CCC1C(=O)N(C)CCc2ccccc21 (stereo unspecified)	none
COc1ccc([N+](=O)[O-])c(S(=O)(=O)c2ccccc2)n1	p97 inhibitor 15.0 | p97 confirm 17.2
Cc1c(CC(=O)N2CCN(C(=O)C3COc4ccccc4O3)CC2)c(=O)oc2cc(O)cc(O)c12 (stereo unspecified)	none (no result: Hck-Nef inh, Runt-SMMHC FRET, Runt-CBFb FRET, p97 inhibitor, TbHK1 inh)
CCCC1Nc2ccc(C(=O)O)cc2C2C=CCC12 (stereo unspecified)	p97 inhibitor 25.8 | p97 confirm inactive
CCOc1ccc(C(=O)Nc2cc(S(=O)(=O)Nc3ccccc3Cl)ccc2N2CCOCC2)cc1	none
COc1ccc(C(=O)N/C(=C\c2ccccc2)C(=O)Nc2ccccc2C(=O)O)cc1	none (no result: Hck-Nef inh, Runt-SMMHC FRET, Runt-CBFb FRET, p97 inhibitor, TbHK1 inh)
CCCS(=O)(=O)c1nc(S(=O)(=O)c2ccc(C)cc2)c(NCc2ccco2)s1	none
CN(C)c1ccc(S(=O)(=O)N2CCCCC2)cc1NC(=O)C1=COCCO1	none (no result: Hck-Nef inh, Runt-SMMHC FRET, Runt-CBFb FRET, p97 inhibitor, TbHK1 inh)
COc1cc(NC(=O)C(=O)NCCN2CCNCC2)c(OC)cc1Cl	none (no result: Runt-CBFb FRET)
O=S(=O)(c1ccc2oc(=S)[nH]c2c1)N1CCCCC1	p97 inhibitor 21.3 | p97 confirm inactive
CCCCOc1ccccc1C1C(C(=O)OC)=C(C)N(C)C(C)=C1C(=O)OC	none
Clc1ccc(/C=C/c2nc3ccccc3[nH]2)cc1	none
CC(=O)N1CCc2c(sc(NC(=O)Cc3ccc(F)cc3)c2C#N)C1	none (no result: Hck-Nef inh, Runt-SMMHC FRET, Runt-CBFb FRET, p97 inhibitor, TbHK1 inh)
Cc1ccc(-c2nn(-c3ccccc3)cc2NC(=O)CCl)cc1	p97 inhibitor 16 | p97 confirm 29
CN1CCc2c(sc(NC(=O)c3ccc(C(=O)c4ccccc4)cc3)c2C(N)=O)C1	none (no result: Hck-Nef inh, Runt-SMMHC FRET, Runt-CBFb FRET, p97 inhibitor, TbHK1 inh)
O=[N+]([O-])c1cccc(/C=C/c2nc(C=Nc3ccc4ccccc4c3)c(O)o2)c1	none (no result: RanGTP-Imp inh)
COc1ccc(NC2=C(Cl)C(=O)N(c3ccccc3)C2=O)c(OC)c1	p97 inhibitor 24.8 | p97 confirm inactive
COc1ccccc1-c1nnc(NC(=O)C(C)SC2=NCCS2)s1 (stereo unspecified)	p97 inhibitor 17.2 | p97 confirm 19.6
Cc1cccc(C2c3[nH]c4ccccc4c3CCN2C(=O)c2ccc(=O)[nH]c2)n1 (stereo unspecified)	p97 inhibitor 17.3 | p97 confirm inactive
Cc1ccc(S(=O)(=O)CCC(=O)c2ccc(O)cc2O)cc1	p97 inhibitor 16 | p97 confirm 21
CCOC(=O)c1c(NC(=O)/C=C/C(=O)O)sc(C)c1-c1ccc(C)c(C)c1	none
Oc1ccc(-c2csc(-c3c[nH]c4ccccc34)n2)c(O)c1	p97 inhibitor 19 | p97 confirm 22
COc1cc2ccccc2cc1C(=O)Nc1nccs1	none (no result: Hck-Nef inh, Runt-SMMHC FRET, Runt-CBFb FRET, p97 inhibitor, TbHK1 inh)
OCCCc1nc2n(n1)C(c1cccs1)C=C(c1ccccc1)N2 (stereo unspecified)	none
COC(=O)Cc1nc(Nc2ccccc2)sc1C	p97 inhibitor 20 | p97 confirm inactive
N#C/C(=C\c1ccc([N+](=O)[O-])o1)c1nc2ccccc2[nH]1	p97 inhibitor 20.9 (no result: RanGTP-Imp inh) | p97 confirm 36.1
Cc1occc1-c1nnc(SCC(=O)c2c[nH]c3ccccc23)n1C	p97 inhibitor 17.5 (no result: RanGTP-Imp inh) | p97 confirm 28.6
CCN(CC)C(=O)CC(c1ccc(F)cc1)c1ccc(OC)cc1 (stereo unspecified)	none
O=C(NNC(=S)NC(=O)c1cccnc1)c1ccc(F)cc1	p97 inhibitor 15 | p97 confirm inactive
O=C(NCC1CCN(Cc2ccc(F)cc2)CC1)Nc1cc(F)ccc1F	none (no result: Hck-Nef inh, Runt-SMMHC FRET, Runt-CBFb FRET, p97 inhibitor, TbHK1 inh)
CCOc1ccc(/C=C/C(=O)NCCc2ccc(OC)c(OC)c2)cc1	none
Cc1ccc(C(C)C)c(OCCNC(=S)Nc2cccc3ccccc23)c1	none
Oc1ccc2ccccc2c1C=NC12CN3CCN(CN(C3)C1)C2	p97 inhibitor 19.9 | p97 confirm 21.1
OCC(CO)(CO)N=Cc1c(O)ccc2ccccc12	p97 inhibitor 28.6 | p97 confirm inactive
CC(C)C1Cc2c(sc(NC(=S)NC(=O)c3ccccc3)c2C#N)CO1 (stereo unspecified)	RanGTP-Imp inh inconclusive
O=C(CSc1ccc(-c2ccccn2)nn1)NCc1ccc(F)cc1	none
CN=c1scc(-c2ccccc2F)n1/N=C/c1ccc[nH]1	none
O=C(CC1Sc2ncnn2C1=O)Nc1ccccc1 (stereo unspecified)	p97 inhibitor 16 | p97 confirm inactive
Cc1noc(C)c1CSc1nc2ccccc2c(=O)n1-c1ccc(Cl)cc1	none
O=C(CSc1ccc(F)cc1)Nc1ccccc1Br	p97 inhibitor 15.3 | p97 confirm inactive
CC(=O)Oc1ccc2c3c(c(=O)oc2c1)CCCC3	none (no result: Hck-Nef inh, Runt-SMMHC FRET, Runt-CBFb FRET, p97 inhibitor, TbHK1 inh)
Cc1cc([N+](=O)[O-])nn1CCC(=O)NC1CCCCCC1	none
CCNC(=S)N1CCN(CC)CC1	none
Cc1cc(C)n(-c2cccc(C(=O)O)c2)n1	none
